The subject of experiment [1] is KB. As to the kind of experiment: Inhibition of cell proliferation of human KB cells at 10 uM after 72 hrs by CellTiter assay. The experiment is classed as functional. In outline: (§1)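 KB cells from NCI grown in D-MEM with 10% fetal calf serum and antibiotics under 5% CO2. 600 cells/well, compound in DMSO added 24 h after seeding (1% DMSO final), exposure 72 h. MTS reagent for 3 h at 37 °C, A490. % inhibition = (1 − OD treated/OD DMSO control) × 100, mean ± SE of triplicates.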

In experiment [2] the test system is KB. As to the kind of experiment: Inhibition of cell proliferation of human KB cells at 1 uM after 72 hrs by CellTiter 96 assay. Format: functional. The essentials:
as §1

Experiment [3] relates to KB. As to the kind of experiment: Growth inhibition of human KB cells after 72 hrs by CellTiter 96 assay. Format: functional, cell-based. The essentials: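 NCI KB cells in D-MEM with 10% fetal calf serum and antibiotics, 5% CO2. 600 cells/well, dosed 24 h after plating from DMSO stocks, 1% DMSO final. Tested from 5 nM to 100 μM for 72 h, then 3 h at 37 °C with MTS reagent and A490 read. IC50 taken from separate duplicate experiments, values given individually.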

`CC[C@H]1NC(=O)[C@@H](C)C/C(C)=C/[C@H](C)C[C@H](C)OC(=O)C[C@H](c2ccc(O)cc2)NC(=O)[C@@H](Cc2c(Br)[nH]c3ccccc23)N(C)C1=O` [JASPAMIDE D] showed an inhibition at 10 µM in the experiment on KB [1] of 100%. Further, in the experiment on KB [2], at 1 µM the inhibition was 100%. In addition, in the experiment on KB [3], the IC50 stood at 4.4 nM.
Compound `C/C1=C\[C@H](C)C[C@H](C)OC(=O)C[C@H](c2ccc(O)cc2)NC(=O)[C@@H](Cc2c(Br)[nH]c3ccccc23)N(C)C(=O)[C@H](CO)NC(=O)[C@@H](C)C1` [JASPAMIDE E] displayed an inhibition at 10 µM with KB [1] of 100%. For the same compound, in the experiment with KB [2], the inhibition at 1 µM was determined as 100%. This compound also yielded a half-inhibitory concentration (IC50) in the experiment with KB [3] of 121 nM.
In the experiment with KB [1], `C/C1=C\[C@H](C)C[C@H](C)OC(=O)C[C@H](c2ccc(O)cc2)NC(=O)[C@@H](Cc2c(Br)[nH]c3ccccc23)N(C)C(=O)[C@H](C)NC(=O)[C@@H](C)C1O` (stereo partly drawn) [JASPAMIDE K] yielded an inhibition at 10 µM of 100%. Also, the inhibition at 1 µM in the experiment with KB [2] is 100%. Also, the IC50 in the experiment on KB [3] amounted to 3350 nM.
Turning to `C[C@@H]1NC(=O)[C@@H](C)C/C(CO)=C/[C@H](C)C[C@H](C)OC(=O)C[C@H](c2ccc(O)cc2)NC(=O)[C@@H](Cc2c(Br)[nH]c3ccccc23)N(C)C1=O` [JASPAMIDE L], in the experiment on KB [1], testing at 10 µM gave an inhibition of 99%. Also, in the experiment on KB [2], the inhibition at 1 µM came out at 100%. The compound further yielded an IC50 with KB [3] of 214 nM.
On the same counts, the results for `C/C1=C\[C@H](C)C[C@H](C)OC(=O)C[C@H](c2ccc(O)cc2)NC(=O)[C@@H](Cc2c(Br)[nH]c3ccccc23)N(C)C(=O)[C@H](C)NC(=O)[C@@H](C)C1` [JASPAMIDE] are 100%, 99% and 13 nM.
`C=C1C[C@H](C)C(=O)N[C@@H](C)C(=O)N(C)[C@H](Cc2c(Br)[nH]c3ccccc23)C(=O)N[C@@H](c2ccc(O)cc2)CC(=O)O[C@@H](C)C[C@@H](C)C1=O` [JASPLAKINOLIDE B] showed an inhibition at 10 µM in the experiment with KB [1] of 99%. In the experiment with KB [2], this compound returned an inhibition at 1 µM of 99%. This compound also showed an IC50 in the experiment with KB [3] of 29 nM.
Consider `C=C1C[C@H](C)C(=O)N[C@@H](C)C(=O)N(C)[C@H](Cc2c(Br)[nH]c3ccccc23)C(=O)N[C@@H](c2ccc(O)cc2)CC(=O)O[C@@H](C)C[C@@H](C)[C@H]1O` [JASPLAKINOLIDE CA], for which testing at 10 µM in the experiment on KB [1] gave an inhibition of 80%. The compound further registered an inhibition at 1 µM in the experiment with KB [2] of 0%.
For `C=C1C[C@H](C)C(=O)N[C@@H](C)C(=O)N(C)[C@H](Cc2c(Br)[nH]c3ccccc23)C(=O)N[C@@H](c2ccc(O)cc2)CC(=O)O[C@@H](C)C[C@@H](C)[C@@H]1O` [JASPLAKINOLIDE CB], in that order: 100% and 75%.
Consider `C/C(=C\[C@H](C)C[C@H](C)O)C[C@H](C)C(=O)N[C@@H](C)C(=O)N(C)[C@H](Cc1c(Br)[nH]c2ccccc12)C(=O)N[C@H](CC(=O)O)c1ccc(O)cc1` [JASPLAKINOLIDE Z1], for which the inhibition at 10 µM with KB [1] was 30%.
In turn, `C/C1=C\[C@H](C)C[C@H](C)OC(=O)C[C@H](c2ccc(O)c(Br)c2)NC(=O)[C@@H](Cc2c(Br)[nH]c3ccccc23)N(C)C(=O)[C@H](C)NC(=O)[C@@H](C)C1` [PIPESTELIDE A] displayed an inhibition at 10 µM in the experiment with KB [1] of 100%. The compound further registered an inhibition at 1 µM with KB [2] of 100%. The same compound showed an IC50 in the experiment with KB [3] of 100 nM.
Turning to `C/C1=C/[C@H](C)C(=O)N[C@@H](C)C(=O)N(C)[C@H](Cc2c(Br)[nH]c3ccccc23)C(=O)N[C@@H](c2ccc(O)cc2)CC(=O)O[C@@H](C)C[C@@H](C)[C@H]1O` [PIPESTELIDE B], the inhibition at 10 µM in the experiment on KB [1] worked out at 100%. The inhibition at 1 µM with KB [2] turned out to be 0%.

Values taken from ChEMBL document CHEMBL2040743, “Pipestelides A-C: cyclodepsipeptides from the Pacific marine sponge Pipestela candelabra” (J Nat Prod, 2012).
